Values after ≈ are worked out from the molar mass of the structure shown.
Experiments:
[1] = Antibacterial activity against Staphylococcus aureus Mu50 ATCC 700699 by broth microdilution method; assay type: functional, Staphylococcus aureus subsp. aureus Mu50
Staphylococcus aureus [2] = experiment: Antibacterial activity against Staphylococcus aureus ATCC 29213 by broth microdilution method; assay type: functional
Staphylococcus aureus [3] = experiment: Antibacterial activity against methicillin-resistant Staphylococcus aureus MRSA 433 by broth microdilution method; assay type: functional
Staphylococcus aureus [4] = experiment: Antibacterial activity against methicillin-resistant Staphylococcus aureus MRSA M923 by broth microdilution method; assay type: functional
Staphylococcus aureus [5] = experiment: Antibacterial activity against methicillin-resistant Staphylococcus aureus MRSA F511 by broth microdilution method; assay type: functional
HepG2 [6] = experiment: Cytotoxicity against human HepG2 cells at 25 to 100 ug/ml after 48 hrs by presto-blue staining-based assay; assay type: cell-based; settings: hepg2, 48 h
How it was run: (§1)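 HepG2 cells were grown in DMEM with 10% heat-inactivated FBS, 2 mM L-glutamine and penicillin/streptomycin. They were seeded at 40,000 cells/cm² on collagen-coated wells and treated two days later with enantiomers at 25–100 µg/ml (in DMSO) for 48 h. PrestoBlue resazurin was read after 1 h at 37 °C as absorbance at 570 nm against 600 nm. Data are mean ± SEM of 3 experiments in triplicate; Student's t test.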

HepG2 [7] = experiment: Cytotoxicity against human HepG2 cells at 50 to 100 ug/ml after 48 hrs by presto-blue staining-based assay; assay type: cell-based; settings: hepg2, 48 h; how it was run: as §1
Staphylococcus aureus [8] = experiment: Antibacterial activity against linezolid-sensitive methicillin-resistant Staphylococcus aureus by broth microdilution method; assay type: functional
[9] = tested on: Staphylococcus epidermidis; experiment: Antibacterial activity against linezolid-resistant methicillin-resistant Staphylococcus epidermidis by broth microdilution method; assay type: functional
HepG2 [10] = experiment: Cytotoxicity against human HepG2 cells at 25 ug/ml after 48 hrs by presto-blue staining-based assay; assay type: cell-based; settings: hepg2, 48 h; how it was run: as §1
HepG2 [11] = experiment: Cytotoxicity against human HepG2 cells at 100 ug/ml after 48 hrs by presto-blue staining-based assay; assay type: cell-based; settings: hepg2, 48 h; how it was run: as §1

Compound | MIC [1] [µg/mL] | MIC (Staphylococcus aureus [2]) [µg/mL] | MIC (Staphylococcus aureus [3]) [µg/mL] | MIC (Staphylococcus aureus [4]) [µg/mL] | MIC (Staphylococcus aureus [5]) [µg/mL] | Activity (HepG2 [6]) | Activity (HepG2 [7]) | MIC (Staphylococcus aureus [8]) [µg/mL] | MIC [9] [µg/mL] | Activity (HepG2 [10]) | Activity (HepG2 [11]) [%]
Cc1noc(-c2ccc(N3CC(CN=C=S)OC3=O)cc2F)n1 (racemic) | > 50 | > 50 | > 50 | > 50 | > 50 |  |  |  |  |  | 
CNC(=S)NCC1CN(c2ccc(-c3nc(C)no3)cc2)C(=O)O1 (racemic) | 1.6 (≈ 4.61 µM) | 6.25 (≈ 18 µM) | 3.12 (≈ 9 µM) | 6.25 (≈ 18 µM) | 6.25 (≈ 18 µM) |  |  |  |  |  | 
Cc1noc(-c2ccc(N3CC(CN=C=S)OC3=O)cc2)n1 (racemic) | > 50 | > 50 | > 50 | > 50 | 50 (≈ 158 µM) |  |  |  |  |  | 
Cc1noc(-c2ccc(N3CC(Cn4ccnn4)OC3=O)cc2)n1 (racemic) | 3.12 (≈ 9.58 µM) | 25 (≈ 76.6 µM) | 12.5 (≈ 38.3 µM) | 25 (≈ 76.6 µM) | 12.5 (≈ 38.3 µM) |  |  |  |  |  | 
CNC(=S)NC[C@H]1CN(c2ccc(-c3nc(C)no3)c(F)c2)C(=O)O1 |  |  |  |  |  | Toxic |  |  |  |  | 
CNC(=S)NC[C@H]1CN(c2ccc(-c3nc(C)no3)cc2)C(=O)O1 |  |  |  |  |  |  | Non-toxic | 0.5 (≈ 1.44 µM) | 8 (≈ 23 µM) | Toxic | 
Cc1noc(-c2ccc(N3CC(CNC(N)=S)OC3=O)cc2F)n1 (racemic) | > 50 | > 50 | > 50 | > 50 | > 50 |  |  |  |  |  | 
C=C1CN(c2ccc(-c3nc(C)no3)c(F)c2)C(=O)O1 | > 50 | > 50 | > 50 | > 50 | > 50 |  |  |  |  |  | 
Cc1noc(-c2ccc(N3CC(CNC(N)=S)OC3=O)cc2)n1 (racemic) | > 50 | > 50 | > 50 | > 50 | 50 (≈ 150 µM) |  |  |  |  |  | 
CC(=O)NC[C@H]1CN(c2ccc(N3CCOCC3)c(F)c2)C(=O)O1 [LINEZOLID] |  |  |  | 3.12 (≈ 9.26 µM) | 3.12 (≈ 9.26 µM) |  |  |  |  |  | 20
C=C1CN(c2ccc(-c3nc(C)no3)cc2)C(=O)O1 | > 50 | > 50 | > 50 | > 50 | > 50 |  |  |  |  |  | 
Cc1noc(-c2ccc(N3CC(Cn4ccnn4)OC3=O)cc2F)n1 (racemic) | 1.6 (≈ 4.65 µM) | 25 (≈ 72.6 µM) | 6.25 (≈ 18.2 µM) | 25 (≈ 72.6 µM) | 12.5 (≈ 36.3 µM) |  |  |  |  |  | 
CNC(=S)NC[C@@H]1CN(c2ccc(-c3nc(C)no3)c(F)c2)C(=O)O1 |  |  |  |  |  | Toxic |  |  |  |  | 
CNC(=S)NCC1CN(c2ccc(-c3nc(C)no3)c(F)c2)C(=O)O1 (racemic) | 1.6 (≈ 4.38 µM) | 6.25 (≈ 17.1 µM) | 3.12 (≈ 8.55 µM) | 6.25 (≈ 17.1 µM) | 6.25 (≈ 17.1 µM) |  |  |  |  |  | 

Source: ChEMBL document CHEMBL3351809, “New potent antibacterials against Gram-positive multiresistant pathogens: effects of side chain modification and chirality in linezolid-like 1,2,4-oxadiazoles” (Bioorg Med Chem, 2014)
